EBI2 block = EBI2 receptor antagonists, beta-arrestin recruitment, primary screen, cell-based, luminescence, 7a,25-OHC stimulation, uHTS; 0.81% of 360,000 active; inhibition, % at 5 µM; 7a,25-OHC stimulated; in the data active = inhibition above about 38%;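 note: enzyme fragment complementation signal reports receptor beta-arrestin coupling in cells; 0% = agonist plus DMSO wells and 100% = wells without agonist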
Target sequence (P32249 whole entry, looked up, the tested form may be a part): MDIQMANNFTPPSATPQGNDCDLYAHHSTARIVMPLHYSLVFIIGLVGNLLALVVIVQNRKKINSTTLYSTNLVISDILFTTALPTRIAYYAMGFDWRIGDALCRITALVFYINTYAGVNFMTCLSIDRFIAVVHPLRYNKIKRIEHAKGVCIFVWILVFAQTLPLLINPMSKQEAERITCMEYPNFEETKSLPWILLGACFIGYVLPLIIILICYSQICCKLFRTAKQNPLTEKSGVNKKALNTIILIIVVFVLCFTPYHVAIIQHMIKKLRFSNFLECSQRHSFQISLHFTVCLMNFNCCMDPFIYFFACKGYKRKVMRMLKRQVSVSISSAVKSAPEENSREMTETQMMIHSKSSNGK
CXCR6 inh = CXCR6 receptor inhibitors, primary screen, cell-based, beta-arrestin, luminescence, CHO-K1 PathHunter, 1536-well. C-X-C chemokine receptor type 6 (Homo sapiens), O00574. inhibition, % at 20 µM. AID 602244, 2012. 0.36% of 360,000 active; in the data active = inhibition above about 34%, passing the limit was not always enough;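 note: antagonist mode with CXCL16 agonist at 10 nM final; 0% = 10 nM CXCL16 with DMSO and 100% = unstimulated wells without agonist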
Target sequence (O00574 whole entry, looked up): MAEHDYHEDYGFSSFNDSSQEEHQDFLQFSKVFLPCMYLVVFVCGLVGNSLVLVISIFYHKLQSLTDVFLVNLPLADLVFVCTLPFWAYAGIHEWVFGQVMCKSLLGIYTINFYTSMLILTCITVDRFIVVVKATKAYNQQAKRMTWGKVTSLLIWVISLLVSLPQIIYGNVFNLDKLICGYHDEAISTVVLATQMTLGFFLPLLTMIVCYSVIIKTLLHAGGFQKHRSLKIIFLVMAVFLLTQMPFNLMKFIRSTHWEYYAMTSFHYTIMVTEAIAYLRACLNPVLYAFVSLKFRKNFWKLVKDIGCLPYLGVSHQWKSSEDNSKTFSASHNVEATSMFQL
APJ antagonist = antagonists of human apelin receptor APJ, primary screen, CHO-K1 cells, beta-arrestin complementation, luminescence; P35414; inhibition, % at 20 µM; 0.32% of 330,000 active; AID 2521, 2010;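 active = inhibition above about 40% at 20 µM, limit read from the data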;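 note: cells challenged with 10 nM apelin-13 agonist together with compound; plate controls were apelin-13 plus DMSO wells for no effect and DMSO wells lacking apelin-13 for full effect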
CCR6 antagonist = CCR6 receptor antagonists, primary screen, cell-based, CHO-K1, luminescence, beta-arrestin, uHTS; CHO-K1 CCR6 PathHunter beta-arrestin, CCL20-stimulated; inhibition, % at 20 µM; 0.49% of 340,000 active; AID 493098, 2011;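 active = compounds whose inhibition of the agonist-driven luminescence signal at 20 µM reaches about 50%, limit read from the data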;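 note: cells stimulated with CCL20 at 14 nM final; plate controls were DMSO with CCL20 for no effect and DMSO without agonist for full effect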
B2AR ag = beta2AR agonists driving receptor internalization, primary screen, cell-based, FAP fluorogen, flow cytometry. Beta-2 adrenergic receptor (Homo sapiens), P07550. response, % (test concentration not listed). Am2.2-beta2AR cells. AID 504454, 2011. 0.43% of 340,000 active;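 active = response above a set limit, near 3 SD of response in nonfluorescent compounds, cut at about 42% in these data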
APJ ag = agonists of human apelin receptor APJ, primary screen, CHO-K1 cells, PathHunter beta-arrestin, luminescence; activation, % at 20 µM; AID 2520, 2010; 0% DMSO wells, 100% apelin; 0.11% of 330,000 active;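 active = activation more than six SD over the plate average, tested at 20 µM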;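 note: 0% = DMSO alone and 100% = apelin-13 at 10 nM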
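Incubation: overnight seeding, 90 min compound at 25 °C, 1 h detection; test system: PathHunter CHO-K1 APJ (AGTRL-1) beta-arrestin reporter cells; amount: 1000 cells/well; doses: one dose, 20 µM compound, 1% DMSO; measured by: beta-gal luminescence; measure: agonist-driven arrestin binding to APJ; benchmarks: negative DMSO alone, positive Apelin-13 at 10 nM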
Beta2AR ag CP1 = beta2AR agonists via receptor internalization, confirmation, cell-based, FAP fluorogen, flow cytometry, single point, cherry pick 1. AID 540358, 2011. percent response (surface receptor), % at 10 µM. shares compounds with B2AR ag. Am2.2-beta2AR cells, FAP surface receptor; stronger effect = lower value. 25% of 1,100 active;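 active = surface receptor percent response at or below 58%, roughly 3 SD from nonfluorescent compounds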
B2AR FAP counter = flagged in Am2.2 fluorescence counterscreen for beta-2AR agonists; shares compounds with B2AR ag; 1,100 tested, under 10 active; Am2.2 cells, FAP fluorogen flow cytometry; stronger effect = lower value; calls only at 10 µM; AID 588765;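 active = percent response below a set limit in fluorescence channel 1 and below 50% in channel 8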
Starred values were filed as active, the others as inactive; i = inactive; · = no result shown. A selection: hits, their analogues and other compounds. The true share with any hit is near 1.8%.

SMILES	EBI2 block	CXCR6 inh	APJ antagonist	CCR6 antagonist	B2AR ag	APJ ag	Beta2AR ag CP1	B2AR FAP counter
CC(=NNC(=O)c1ccncc1)c1cccc(Br)c1	-0.3	-0.1	·	1.5	-3.7	·	·	·
Cc1ccc(OCCn2c(=S)[nH]c3ccccc32)c(C(C)C)c1	36.0	-2.3	-13.6	-33.3	69.0*	3.2	106.3	i
CCCCCC(=O)Nc1ccc(S(=O)(=O)NC2=NCCCCC2)cc1	-3.3	-7.8	-35.0	6.2	8.8	-7.7	·	·
CSc1ccc(C(=O)C2CCCN(Cc3cccn3-c3cccnc3)C2)cc1 (centres undefined)	18.5	-3.0	-8.2	15.9	69.5*	-5.5	19.4*	i
CC1=NN(C(=O)c2ccccc2Cl)C(O)(c2ccccc2)C1 (centres undefined)	-10.7	-0.1	-3.7	6.7	-5.2	-5.1	·	·
Cc1ccc(C(=O)c2cc([N+](=O)[O-])ccc2N2CCCCC2)c(C)c1	31.6	16.6	14.3	30.3	60.9*	-5.9	41.0*	i
O=C(CN1C(=O)NC(c2ccccc2)(c2ccccc2)C1=O)N1CCOCC1	-8.1	9.5	-11.9	5.4	1.9	0.8	·	·
COc1cc2nc(N3CCN(C(=O)C4COc5ccccc5O4)CC3)nc(N)c2cc1OC (centres undefined)	-8.7	-6.8	-18.8	-0.8	7.0	5.8	99.8	i
O=C(c1ccccc1)N1CCN(C(=O)N2CCOCC2)CC1	-1.4	-6.4	2.4	-6.5	1.6	2.5	·	·
Cc1ccc(OCC(=O)NC(=S)Nc2ccccn2)c(Br)c1	-8.4	1.2	-5.7	-2.9	2.8	-5.1	·	·
COc1ccc(C(=O)NCC(c2ccco2)N2CCc3ccccc32)cc1 (centres undefined)	-8.3	6.0	-38.8	8.9	54.4*	-1.0	91.1	i
O=C(COC(=O)c1cc(Cl)nc(Cl)c1)NCc1ccc2c(c1)OCO2	4.4	-18.8	-8.1	0.2	9.6	-1.1	·	·
CC(C)(C)OC(=O)N[C@@H](Cc1ccccc1)c1nnc(SCC(N)=O)o1	5.9	-1.4	-30.8	-11.6	-3.9	3.1	·	·
CC1CCC/C(=C\c2ccc(O)cc2)C1=O (centres undefined)	11.7	-9.0	5.6	2.9	-1.9	0.4	·	·
CN(C)CCCN(C(=O)CCc1ccccc1)c1nc2ccc(Br)cc2s1	-15.8	-5.2	11.0	52.8*	43.6*	5.0	119.9	i
CCOC(=O)c1nnn(CC(=O)Nc2cccc(Cl)c2C)c1C(=O)OCC	-4.4	-0.3	15.5	14.5	70.2*	0.1	100.6	i
Cc1ccccc1-c1nc2c3ccccc3nc(=S)n2[nH]1	1.0	13.6	·	27.0	7.4	·	118.8	i
O=C(CN1CCN(c2nc(-c3ccccc3)cs2)CC1)NNC(=O)c1ccc(Br)cc1	5.8	-10.1	-19.6	10.6	0.1	-3.3	·	·
O=C(CCCCCn1c(=O)[nH]c2ccsc2c1=O)NCc1ccc2c(c1)OCO2	3.2	1.6	12.5	17.6	113.2*	-3.0	26.3*	i
COc1ccc(CCNCC(O)Cn2c3ccccc3c3ccccc32)cc1OC (centres undefined)	-11.4	-6.4	14.1	2.7	47.6*	0.1	53.0*	i
COc1ccc(OC)c2c1C(=O)c1ccccc1C2=O	·	·	8.6	-3.4	·	-0.5	·	·
CNCCCC12CCC(c3ccccc31)c1ccccc12	5.7	-0.3	4.6	6.1	29.2	1.1	94.5	i
Cc1cccc(OCc2n(CC(=O)OC3CC(C)CCC3C(C)C)c3ccccc3[n+]2C)c1 (centres undefined)	4.2	-4.3	21.8	14.3	10.4	-3.5	96.1	i
O=[N+]([O-])c1cccc(-c2nc(-c3ccccc3)c(-c3cccs3)[nH]2)c1	5.6	6.8	-0.5	-3.9	50.5*	-3.1	110.7	i
CCC(C)NC(=O)c1c(N)n(/N=C/c2cccnc2)c2nc3ccccc3nc12 (centres undefined)	4.6	-9.3	6.4	-30.4	47.8*	-1.5	84.0	i
SMILES	EBI2 block	CXCR6 inh	APJ antagonist	CCR6 antagonist	B2AR ag	APJ ag	Beta2AR ag CP1	B2AR FAP counter
COc1cc(C(=O)Oc2c(CN3CCOCC3)cc(Cl)c3cccnc23)cc(OC)c1OC	41.9	28.7	-13.4	13.9	-14.1	-4.2	97.6	i
O=C(CCCCCn1c(=S)[nH]c2ccccc2c1=O)NCc1ccc2c(c1)OCO2	7.7	-4.0	1.3	12.7	112.7*	-1.4	28.6*	i
COCCOc1ccc(C(F)(F)F)cc1NC(=O)CN1C(=O)NC2(CCc3ccccc32)C1=O (centres undefined)	-5.8	-1.2	-15.2	7.2	-9.8	-3.9	·	·
NC(=S)N=Nc1c(O)n(Cc2ccc(Br)cc2)c2ccccc12	17.2	13.2	12.2	17.4	-7.3	-3.5	·	·
Cc1sc2nc(C3CC3)nc(N3CCN(C(=O)c4ccccc4F)CC3)c2c1C	7.4	2.8	-3.4	13.6	-0.7	0.3	·	·
O=C(CN(c1ccccc1F)S(=O)(=O)c1ccccc1)NC1CCCCCC1	-0.3	-2.2	-0.1	14.2	53.4*	-1.9	106.8	i
O=C(Oc1c(CN2CCOCC2)cc(Cl)c2cccnc12)c1cccs1	18.4	12.8	17.6	32.5	-2.8	-0.5	·	·
COc1ccc(-n2nc3c(N4CCC(C(=O)NCc5ccco5)CC4)nnc(C)c3c2C)cc1	13.9	-1.6	-14.5	16.4	7.3	-5.3	98.1	i
O=C(CN1CCOCC1)N1CCN(c2nnc(-c3ccccc3)c3ccccc23)CC1	3.5	5.5	0.2	2.6	68.6*	-7.5	58.8	i
O=C(c1ccc(OC2CCN(Cc3ccc(F)cc3)CC2)cc1)N1CCCC1	-18.9	4.6	18.3	8.8	43.1*	-3.1	45.7*	i
Cc1cc(C)n(-c2nc(Nc3ccccc3)nc(-n3nc(C)cc3C)n2)n1	1.4	-2.6	12.5	2.5	-2.9	-4.9	·	·

High-throughput results as filed in PubChem BioAssay.
